Results: ChEMBL document CHEMBL1166003, “Triterpene glycosides from Curculigo orchioides and their cytotoxic activity” (J Nat Prod, 2010)
Blank lines part the entries; values can stand above or below the molecule they belong to. Calls of active or inactive are those of the source. The rule behind the calls is not given here.

Tests used:
HL-60 [1] = assay: Cytotoxicity against human HL60 cells at 20 uM after 72 hrs by MTT assay; type: functional, cell-based
HL-60 [2] = assay: Cytotoxicity against human HL60 cells after 72 hrs by MTT assay; type: functional, cell-based; conditions: HL-60, 72 h
Outline: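 HL-60 (JCRB 0085) kept in RPMI 1640 with 10% heat-inactivated FBS, penicillin/streptomycin, 37 °C, 5% CO2. Seeded at 4 × 10^4 cells/mL, preincubated 24 h, then dosed from EtOH-H2O (1:1) to final 0.01-20 µg/mL; vehicle-only controls. After 72 h, modified MTT read-out: MTT 4 h, centrifugation, formazan dissolved in DMSO, A550. Triplicate; IC50 taken as 50% reduction of viable cells.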

ACHN = assay: Growth inhibition of human ACHN cells after 48 hrs by SRB assay; type: functional
Outline: (§1)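 Part of a 39-line human cancer cell panel, run by a modified NCI method. Cells were plated at suitable density in RPMI 1640 with 5% FBS and left to attach overnight before compound addition. Read-out was GI50.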

SF-268 = assay: Growth inhibition of human SF268 cells after 48 hrs by SRB assay; type: functional; conditions: SF-268, 48 h; outline: as §1
A549 = assay: Growth inhibition of human A549 cells after 48 hrs by SRB assay; type: functional; conditions: A549, 48 h; outline: as §1
SK-OV-3 = assay: Growth inhibition of human SKOV3 cells after 48 hrs by SRB assay; type: functional; conditions: SK-OV-3, 48 h; outline: as §1
NCI-H460 = assay: Growth inhibition of human NCI-H460 cells after 48 hrs by SRB assay; type: functional; conditions: NCI-H460, 48 h; outline: as §1
MCF7 = assay: Growth inhibition of human MCF7 cells after 48 hrs by SRB assay; type: functional; conditions: MCF7, 48 h; outline: as §1
St-4 = assay: Growth inhibition of human St-4 cells after 48 hrs by SRB assay; type: functional; conditions: St-4, 48 h; outline: as §1
MKN-74 = assay: Growth inhibition of human MKN74 cells after 48 hrs by SRB assay; type: functional; conditions: MKN-74, 48 h; outline: as §1
SF-539 = assay: Growth inhibition of human SF539 cells after 48 hrs by SRB assay; type: functional; conditions: SF-539, 48 h; outline: as §1
OVCAR-8 = assay: Growth inhibition of human OVCAR8 cells after 48 hrs by SRB assay; type: functional; conditions: OVCAR-8, 48 h; outline: as §1
SNB-78 = assay: Growth inhibition of human SNB78 cells after 48 hrs by SRB assay; type: functional; conditions: SNB-78, 48 h; outline: as §1
DMS-273 = assay: Growth inhibition of human DMS273 cells after 48 hrs by SRB assay; type: functional; conditions: DMS-273, 48 h; outline: as §1
MKN-28 = assay: Growth inhibition of human MKN28 cells after 48 hrs by SRB assay; type: functional; conditions: MKN-28, 48 h; outline: as §1
OVCAR-4 = assay: Growth inhibition of human OVCAR4 cells after 48 hrs by SRB assay; type: functional; conditions: OVCAR-4, 48 h; outline: as §1
SF-295 = assay: Growth inhibition of human SF295 cells after 48 hrs by SRB assay; type: functional; conditions: SF-295, 48 h; outline: as §1
NCI-H23 = assay: Growth inhibition of human NCI-H23 cells after 48 hrs by SRB assay; type: functional; conditions: NCI-H23, 48 h; outline: as §1
HCC 2998 = assay: Growth inhibition of human HCC2998 cells after 48 hrs by SRB assay; type: functional; conditions: HCC 2998, 48 h; outline: as §1
HT-29 = assay: Growth inhibition of human HT-29 cells after 48 hrs by SRB assay; type: functional; conditions: HT-29, 48 h; outline: as §1
[3] = Growth inhibition of human MKN1 cells after 48 hrs by SRB assay; type: functional; conditions: MKN-1, 48 h; outline: as §1
OVCAR-5 = assay: Growth inhibition of human OVCAR5 cells after 48 hrs by SRB assay; type: functional; conditions: OVCAR-5, 48 h; outline: as §1
DU-145 = assay: Growth inhibition of human DU145 cells after 48 hrs by SRB assay; type: functional; conditions: DU-145, 48 h; outline: as §1
[4] = Growth inhibition of human RXF631L cells after 48 hrs by SRB assay; type: functional; conditions: RXF 631, 48 h; outline: as §1
SNB-75 = assay: Growth inhibition of human SNB75 cells after 48 hrs by SRB assay; type: functional; conditions: SNB-75, 48 h; outline: as §1
NCI-H522 = assay: Growth inhibition of human NCI-H522 cells after 48 hrs by SRB assay; type: functional; conditions: NCI-H522, 48 h; outline: as §1
LOX IMVI = assay: Growth inhibition of human LOXIMVI cells after 48 hrs by SRB assay; type: functional; outline: as §1
DMS-114 = assay: Growth inhibition of human DMS114 cells after 48 hrs by SRB assay; type: functional; conditions: DMS-114, 48 h; outline: as §1
MKN-7 = assay: Growth inhibition of human MKN7 cells after 48 hrs by SRB assay; type: functional; conditions: MKN-7, 48 h; outline: as §1
MKN-45 = assay: Growth inhibition of human MKN45 cells after 48 hrs by SRB assay; type: functional; conditions: MKN-45, 48 h; outline: as §1
PC-3 = assay: Growth inhibition of human PC3 cells after 48 hrs by SRB assay; type: functional; conditions: PC-3, 48 h; outline: as §1
NCI-H226 = assay: Growth inhibition of human NCI-H226 cells after 48 hrs by SRB assay; type: functional; conditions: NCI-H226, 48 h; outline: as §1
HCT-116 = assay: Growth inhibition of human HCT116 cells after 48 hrs by SRB assay; type: functional; conditions: HCT-116, 48 h; outline: as §1
[5] = Growth inhibition of human HBC4 cells after 48 hrs by SRB assay; type: functional; conditions: HBC4, 48 h; outline: as §1
MDA-MB-231 = assay: Growth inhibition of human MDA-MB-231 cells after 48 hrs by SRB assay; type: functional; conditions: MDA-MB-231, 48 h; outline: as §1
U-251 = assay: Growth inhibition of human U251 cells after 48 hrs by SRB assay; type: functional; conditions: U-251, 48 h; outline: as §1
[6] = Growth inhibition of human BSY1 cells after 48 hrs by SRB assay; type: functional; conditions: BSY-1, 48 h; outline: as §1
HCT-15 = assay: Growth inhibition of human HCT15 cells after 48 hrs by SRB assay; type: functional; conditions: HCT-15, 48 h; outline: as §1
OVCAR-3 = assay: Growth inhibition of human OVCAR-3 cells after 48 hrs by SRB assay; type: functional; conditions: OVCAR-3, 48 h; outline: as §1
[7] = Growth inhibition of human HBC5 cells after 48 hrs by SRB assay; type: functional; conditions: HBC5, 48 h; outline: as §1
KM12 = assay: Growth inhibition of human KM12 cells after 48 hrs by SRB assay; type: functional; conditions: KM12, 48 h; outline: as §1

SMILES: CC(C)C(=O)CC[C@@H](C)[C@H]1[C@@H](O)C[C@@]2(C)[C@@H]3CC[C@H]4C(C)(C)[C@@H](O[C@@H]5O[C@H](CO)[C@@H](O)[C@H](O)[C@H]5O[C@@H]5O[C@H](CO)[C@@H](O)[C@H](O[C@@H]6O[C@H](CO)[C@@H](O)[C@H](O)[C@H]6O)[C@H]5O)CC[C@@]45C[C@@]35C[C@H](O)[C@]12C
inhibition (HL-60 [1]): inactive

SMILES: CC(C)C(=O)CC[C@@H](C)[C@H]1[C@@H](O)C[C@@]2(C)[C@@H]3CC[C@H]4C(C)(C)[C@@H](O[C@@H]5O[C@H](CO)[C@@H](O)[C@H](O)[C@H]5O[C@@H]5O[C@H](CO)[C@@H](O)[C@H](O)[C@H]5O)CC[C@@]45C[C@@]35C[C@H](O)[C@]12C
inhibition (HL-60 [1]): inactive

SMILES: CC(C)C(=O)CC[C@@H](C)[C@H]1[C@@H](O)C[C@@]2(C)[C@@H]3CC[C@H]4C(C)(C)[C@@H](O[C@@H]5O[C@H](CO)[C@@H](O)[C@H](O)[C@H]5O)CC[C@@]45C[C@@]35C[C@H](O)[C@]12C
IC50 (HL-60 [2]): 9000 nM

GI50 (ACHN): 2000 nM | GI50 (A549): 2690 nM | GI50 (SK-OV-3): 4790 nM | GI50 (NCI-H460): 2240 nM | GI50 (MCF7): 3800 nM | GI50 (MKN-74): 2190 nM | GI50 (OVCAR-8): 1550 nM | GI50 (MKN-28): 2040 nM | GI50 (OVCAR-4): 2400 nM | GI50 (NCI-H23): 3090 nM | GI50 (HCC 2998): 16600 nM | GI50 (HT-29): 3310 nM | GI50 (OVCAR-5): 4790 nM | GI50 (DU-145): 2090 nM | GI50 (NCI-H522): 2880 nM | GI50 (MKN-7): 1910 nM | GI50 (MKN-45): 64600 nM | GI50 (PC-3): 14800 nM | GI50 (NCI-H226): 2750 nM | GI50 (HCT-116): 2400 nM | GI50 (MDA-MB-231): 2000 nM | GI50 (U-251): 2190 nM | GI50 (HCT-15): 3470 nM | GI50 (OVCAR-3): 3240 nM
SMILES: CC(C)C(=O)CC[C@@H](C)[C@H]1[C@@H](O)C[C@@]2(C)[C@@H]3CC[C@H]4C(C)(C)[C@@H](O)CC[C@@]45C[C@@]35C[C@H](O)[C@]12C
GI50 (SF-268): 1380 nM | GI50 (St-4): 2750 nM | GI50 (SF-539): 2140 nM | GI50 (SNB-78): 5010 nM | GI50 (DMS-273): 2090 nM | GI50 (SF-295): 2090 nM | GI50 [3]: 2570 nM | GI50 [4]: 1780 nM | GI50 (SNB-75): 3800 nM | GI50 (LOX IMVI): 1550 nM | GI50 (DMS-114): 1780 nM | IC50 (HL-60 [2]): 1800 nM | GI50 [5]: 3160 nM | GI50 [6]: 1950 nM | GI50 [7]: 2880 nM | GI50 (KM12): 6170 nM

SMILES: CC(C)C(=O)CC[C@@H](C)[C@H]1[C@@H](O)C[C@@]2(C)[C@@H]3CC[C@H]4C(C)(C)[C@@H](O[C@@H]5O[C@H](CO)[C@@H](O)[C@H](O)[C@H]5O[C@@H]5O[C@@H](C)[C@H](O)[C@@H](O[C@@H]6O[C@H](CO)[C@@H](O)[C@H](O)[C@H]6O)[C@H]5O)CC[C@@]45C[C@@]35C[C@H](O)[C@]12C
inhibition (HL-60 [1]): inactive

SMILES: CC(C)C(=O)CC[C@@H](C)[C@H]1[C@@H](O)C[C@@]2(C)[C@@H]3CC[C@H]4C(C)(C)[C@@H](O[C@@H]5O[C@H](CO)[C@@H](O)[C@H](O)[C@H]5O[C@@H]5O[C@@H](C)[C@H](O)[C@@H](O)[C@H]5O)CC[C@@]45C[C@@]35C[C@H](O)[C@]12C
inhibition (HL-60 [1]): inactive

SMILES: CC(C)C(=O)CC[C@@H](C)[C@H]1[C@@H](O)C[C@@]2(C)[C@@H]3CC[C@H]4C(C)(C)[C@@H](O[C@@H]5O[C@H](CO[C@@H]6O[C@H](CO)[C@@H](O)[C@H](O)[C@H]6O)[C@@H](O)[C@H](O)[C@H]5O)CC[C@@]45C[C@@]35C[C@H](O)[C@]12C
inhibition (HL-60 [1]): inactive
